Reference: ChEMBL document CHEMBL1909618, “Non-steroidal dissociated glucocorticoid agonists: indoles as A-ring mimetics and function-regulating pharmacophores” (Bioorg Med Chem Lett, 2011)

Experiments:
[1] = biological target: T1, Glucocorticoid receptor (Homo sapiens) (UniProt P04150); assay: Agonist activity at glucocorticoid receptor in HFF assessed as inhibition of IL1-induced IL-6 production after 18 to 24 hrs relative to Dexamethasone; format: functional
T1 sequence (whole entry): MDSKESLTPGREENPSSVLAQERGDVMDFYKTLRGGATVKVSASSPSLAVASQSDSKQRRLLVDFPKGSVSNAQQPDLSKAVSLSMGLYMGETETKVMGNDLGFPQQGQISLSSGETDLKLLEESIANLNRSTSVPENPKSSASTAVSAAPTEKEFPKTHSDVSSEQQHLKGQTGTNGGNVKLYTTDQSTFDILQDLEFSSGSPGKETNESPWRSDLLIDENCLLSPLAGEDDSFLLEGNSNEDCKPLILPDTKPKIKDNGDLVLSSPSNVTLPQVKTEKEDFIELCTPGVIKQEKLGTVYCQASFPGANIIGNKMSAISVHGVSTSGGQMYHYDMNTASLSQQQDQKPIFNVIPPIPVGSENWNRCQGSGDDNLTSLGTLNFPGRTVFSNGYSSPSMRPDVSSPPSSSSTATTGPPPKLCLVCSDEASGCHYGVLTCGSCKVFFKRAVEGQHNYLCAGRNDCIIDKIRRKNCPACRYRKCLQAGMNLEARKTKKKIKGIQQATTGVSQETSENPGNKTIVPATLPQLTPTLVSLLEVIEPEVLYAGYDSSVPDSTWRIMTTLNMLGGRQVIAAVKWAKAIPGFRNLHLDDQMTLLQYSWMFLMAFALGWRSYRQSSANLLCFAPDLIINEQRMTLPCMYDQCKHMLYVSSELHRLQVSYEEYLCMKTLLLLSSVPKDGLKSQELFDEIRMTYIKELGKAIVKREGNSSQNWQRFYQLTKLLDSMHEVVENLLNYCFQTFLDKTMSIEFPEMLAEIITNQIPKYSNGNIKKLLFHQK
Summary of the method: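 Human foreskin fibroblasts stimulated with IL-1 (1 ng/mL) in the presence of test compound, incubated at 37 °C for 18–24 h. IL-6 in the culture medium was quantified by electrochemiluminescence, DELFIA or ELISA. IC50 and % maximal efficacy were reported.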

Glucocorticoid receptor [2] = biological target: T2, Glucocorticoid receptor (Homo sapiens, UniProt P04150); assay: Transactivation activity of glucocorticoid receptor in HFF assessed as induction of aromatase activity by measuring beta-estradiol activity after 18 to 24 hrs by ELISA
T2 sequence (P04150 whole entry): T1 sequence (whole entry)

[3] = biological target: T1, Glucocorticoid receptor (Homo sapiens); assay: Transactivation activity of glucocorticoid receptor in HFF assessed as induction of aromatase activity by measuring beta-estradiol activity after 18 to 24 hrs by ELISA relative to Dexamethasone
Glucocorticoid receptor [4] = biological target: T2, Glucocorticoid receptor; assay: Displacement of tetramethylrhodamine-labeled Dexamethasone from human recombinant glucocorticoid receptor expressed in baculovirus infected insect cells by fluorescence polarization assay
Progesterone receptor = biological target: T3, Progesterone receptor (Homo sapiens, UniProt P06401); assay: Displacement of tetramethylrhodamine-labeled RU-486 from human recombinant progesterone receptor expressed in baculovirus infected insect cells by fluorescence polarization assay
T3 sequence (P06401 whole entry): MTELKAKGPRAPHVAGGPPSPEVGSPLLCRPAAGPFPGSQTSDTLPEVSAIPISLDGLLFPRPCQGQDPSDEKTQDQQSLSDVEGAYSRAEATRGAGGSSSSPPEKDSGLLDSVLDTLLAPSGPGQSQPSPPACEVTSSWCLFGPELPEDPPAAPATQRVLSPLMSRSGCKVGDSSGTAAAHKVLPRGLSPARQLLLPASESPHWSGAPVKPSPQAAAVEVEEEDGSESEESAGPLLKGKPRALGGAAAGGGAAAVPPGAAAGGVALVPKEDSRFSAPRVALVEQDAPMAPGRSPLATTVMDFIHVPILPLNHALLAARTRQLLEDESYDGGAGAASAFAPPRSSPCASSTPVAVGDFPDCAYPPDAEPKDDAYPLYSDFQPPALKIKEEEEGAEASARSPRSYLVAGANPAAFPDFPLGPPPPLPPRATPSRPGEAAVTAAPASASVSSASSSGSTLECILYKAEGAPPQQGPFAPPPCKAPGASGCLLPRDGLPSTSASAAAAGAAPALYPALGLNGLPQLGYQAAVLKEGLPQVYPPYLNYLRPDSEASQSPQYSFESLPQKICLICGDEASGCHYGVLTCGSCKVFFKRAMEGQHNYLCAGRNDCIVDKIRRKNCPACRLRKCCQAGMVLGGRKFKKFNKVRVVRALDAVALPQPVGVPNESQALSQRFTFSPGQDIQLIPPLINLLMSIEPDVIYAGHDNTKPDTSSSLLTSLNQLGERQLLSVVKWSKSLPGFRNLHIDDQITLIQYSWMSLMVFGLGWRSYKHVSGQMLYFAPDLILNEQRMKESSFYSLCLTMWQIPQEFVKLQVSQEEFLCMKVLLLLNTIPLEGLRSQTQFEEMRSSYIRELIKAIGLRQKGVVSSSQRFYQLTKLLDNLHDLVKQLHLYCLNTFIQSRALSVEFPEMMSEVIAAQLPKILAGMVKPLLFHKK
Summary of the method: (§1)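 Fluorescence polarization competition assays with recombinant human receptors in lysates of baculovirus-infected insect cells. Reactions contained 1% DMSO and ran 1 h at room temperature.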

[5] = biological target: T4, Mineralocorticoid receptor (Homo sapiens, UniProt P08235); assay: Displacement of tetramethylrhodamine-labeled Dexamethasone from human recombinant mineralocorticoid receptor expressed in baculovirus infected insect cells by fluorescence polarization assay; summary of the method: as §1
T4 sequence (P08235 whole entry): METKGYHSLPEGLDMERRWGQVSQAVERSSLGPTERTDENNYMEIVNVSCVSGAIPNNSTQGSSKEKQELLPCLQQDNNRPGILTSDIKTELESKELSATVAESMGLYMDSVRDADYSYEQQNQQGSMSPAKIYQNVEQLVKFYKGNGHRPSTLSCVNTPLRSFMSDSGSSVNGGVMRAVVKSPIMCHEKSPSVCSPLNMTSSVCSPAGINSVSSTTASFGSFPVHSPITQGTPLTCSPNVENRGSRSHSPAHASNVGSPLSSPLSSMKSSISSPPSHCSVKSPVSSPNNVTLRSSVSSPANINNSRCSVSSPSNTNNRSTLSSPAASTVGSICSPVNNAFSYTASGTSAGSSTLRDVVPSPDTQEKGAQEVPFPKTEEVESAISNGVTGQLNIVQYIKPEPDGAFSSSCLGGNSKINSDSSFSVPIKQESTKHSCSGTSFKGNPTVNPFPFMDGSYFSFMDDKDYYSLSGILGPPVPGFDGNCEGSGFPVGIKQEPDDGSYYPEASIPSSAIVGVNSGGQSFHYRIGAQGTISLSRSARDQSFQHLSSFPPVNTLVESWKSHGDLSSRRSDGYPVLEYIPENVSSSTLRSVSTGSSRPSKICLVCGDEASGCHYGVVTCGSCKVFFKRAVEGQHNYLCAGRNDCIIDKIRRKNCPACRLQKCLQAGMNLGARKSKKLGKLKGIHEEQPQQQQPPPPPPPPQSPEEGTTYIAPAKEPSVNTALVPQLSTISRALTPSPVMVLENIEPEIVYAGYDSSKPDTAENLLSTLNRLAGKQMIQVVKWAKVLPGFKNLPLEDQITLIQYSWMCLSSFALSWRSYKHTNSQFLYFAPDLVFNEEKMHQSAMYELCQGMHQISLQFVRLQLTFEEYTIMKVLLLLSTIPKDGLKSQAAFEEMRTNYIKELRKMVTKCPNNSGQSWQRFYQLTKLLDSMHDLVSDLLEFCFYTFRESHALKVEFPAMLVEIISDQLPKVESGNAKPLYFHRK

Glucocorticoid receptor [6] = biological target: T2, Glucocorticoid receptor; assay: Agonist activity at glucocorticoid receptor in HFF assessed as inhibition of IL1-induced IL-6 production after 18 to 24 hrs; format: functional

Row | Compound | Efficacy [1] [%] | EC50 (Glucocorticoid receptor [2]; read-out: EC50) [nM] | Efficacy [3] [%] | IC50 (Glucocorticoid receptor [4]) [nM] | IC50 (Progesterone receptor) [nM] | IC50 [5] [nM] | IC50 (Glucocorticoid receptor [6]) [nM] | EC50 (Glucocorticoid receptor [2])
1 | COc1ccc(F)cc1C(C)(C)C[C@](O)(Cc1cc2ccccc2[nH]1)C(F)(F)F | 20 | > 2000 | 20 | > 2000 | 1200 | 1100 | > 2000 | –
2 | CC(C)(C[C@](O)(Cc1cc2ccc(C#N)cc2[nH]1)C(F)(F)F)c1cc(S(C)(=O)=O)cc2c1OCC2 | – | – | – | 405 | 1400 | 405 | – | –
3 | COc1ccc(F)cc1C(C)(C)CC(O)(Cc1cc2cccc(F)c2[nH]1)C(F)(F)F (racemic) | 75 | 473 | 89 | 15 | 930 | 435 | 36 | –
4 | COc1ccc(F)cc1C(C)(C)CC(O)(Cc1cc2cccc(C)c2[nH]1)C(F)(F)F (racemic) | 26 | > 2000 | 26 | 56 | 1450 | 1040 | > 2000 | –
5 | COc1ccc(F)cc1C(C)(C)CC(O)(Cc1cc2cccc(C(F)(F)F)c2[nH]1)C(F)(F)F (racemic) | – | > 2000 | – | 120 | 1750 | 1650 | > 2000 | –
6 | COc1ccc(F)cc1C(C)(C)CC(O)(Cc1cc2cccc(C#N)c2[nH]1)C(F)(F)F (racemic) | 30 | > 2000 | – | 27 | > 2000 | 1420 | > 2000 | –
7 | COc1ccc(F)cc1C(C)(C)CC(O)(Cc1cc2c(C)cccc2[nH]1)C(F)(F)F (racemic) | 91 | 9 | 110 | 30 | 350 | 415 | 6 | –
8 | COc1ccc(F)cc1C(C)(C)CC(O)(Cc1cc2c(C(F)(F)F)cccc2[nH]1)C(F)(F)F (racemic) | 70 | – | 30 | 160 | > 2000 | > 2000 | 290 | Not Active
9 | COc1ccc(F)cc1C(C)(C)CC(O)(Cc1cc2cc(F)ccc2[nH]1)C(F)(F)F (racemic) | 84 | 94 | 98 | 24 | 405 | 405 | 78 | –
10 | COc1ccc(F)cc1C(C)(C)CC(O)(Cc1cc2cc(C)ccc2[nH]1)C(F)(F)F (racemic) | 86 | 230 | 104 | 66 | 1800 | 1250 | 113 | –
11 | COc1ccc(F)cc1C(C)(C)CC(O)(Cc1cc2cc(C(F)(F)F)ccc2[nH]1)C(F)(F)F (racemic) | 77 | 640 | 65 | 290 | > 2000 | > 2000 | 191 | –
12 | COc1ccc(F)cc1C(C)(C)CC(O)(Cc1cc2ccc(F)cc2[nH]1)C(F)(F)F (racemic) | 94 | 33 | 84 | 30 | 265 | 350 | 29 | –
13 | COc1ccc(F)cc1C(C)(C)CC(O)(Cc1cc2ccc(C)cc2[nH]1)C(F)(F)F (racemic) | 60 | 976 | 70 | 38 | 1250 | 720 | 334 | –
14 | COc1ccc(F)cc1C(C)(C)CC(O)(Cc1cc2ccc(C(F)(F)F)cc2[nH]1)C(F)(F)F (racemic) | – | > 2000 | – | 77 | 1600 | 910 | > 2000 | –
15 | C[C@@H]1C[C@H]2[C@@H]3CCC4=CC(=O)C=C[C@]4(C)[C@@]3(F)[C@@H](O)C[C@]2(C)[C@@]1(O)C(=O)CO [DEXAMETHASONE] | – | – | – | – | > 2000 | – | – | –
